Measured values: ChEMBL document CHEMBL3774311, “Synthesis and in vitro antitumour activity of tiazofurin analogues with nitrogen functionalities at the C-2' position” (Eur J Med Chem, 2016)

How the values were obtained:
[1] = test system: K562; experiment: Antiproliferative activity against human K562 cells after 72 hrs by MTT assay; type: functional, cell-based; conditions: Homo sapiens, K562, 72 h
Procedure, shortened: (§1)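 Human tumour lines and MRC-5 foetal lung fibroblasts (normal-cell comparator) exposed to compounds for 72 h; viability read by standard MTT assay. IC50 taken as concentration inhibiting growth by 50% versus untreated control; means of three independent experiments, coefficients of variation under 10%.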

[2] = Antiproliferative activity against human HL60 cells after 72 hrs by MTT assay; type: functional, cell-based, HL-60; conditions: Homo sapiens, HL-60, 72 h; procedure, shortened: as §1
[3] = test system: Jurkat; experiment: Antiproliferative activity against human Jurkat cells after 72 hrs by MTT assay; type: functional, cell-based; procedure, shortened: as §1
[4] = test system: Raji; experiment: Antiproliferative activity against human Raji cells after 72 hrs by MTT assay; type: functional, cell-based; conditions: Homo sapiens, Raji, 72 h; procedure, shortened: as §1
[5] = test system: HT-29; experiment: Antiproliferative activity against human HT-29 cells after 72 hrs by MTT assay; type: functional, cell-based; conditions: HT-29, 72 h; procedure, shortened: as §1
[6] = test system: MCF7; experiment: Antiproliferative activity against human MCF7 cells after 72 hrs by MTT assay; type: functional, cell-based; conditions: MCF7, 72 h; procedure, shortened: as §1
[7] = test system: HeLa; experiment: Antiproliferative activity against human HeLa cells after 72 hrs by MTT assay; type: functional, cell-based; conditions: Homo sapiens, HeLa, 72 h; procedure, shortened: as §1
[8] = test system: MRC5; experiment: Cytotoxicity against human MRC5 cells after 72 hrs by MTT assay; type: cell-based; conditions: MRC5, 72 h; procedure, shortened: as §1
[9] = test system: K562; experiment: Induction of cell cycle arrest in human K562 cells assessed as accumulation at Sub-G1 phase after 24 hrs by propidium iodide staining-based flow cytometry (reference value: 1.05%); type: functional
Procedure, shortened: (§2)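 Exponentially growing K562 cells treated 24 or 72 h; cells stained with propidium iodide and cell-cycle distribution (sub-G1, G0/G1, S, G2/M, %) measured by flow cytometry; untreated cells as control.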

[10] = test system: K562; experiment: Induction of cell cycle arrest in human K562 cells assessed as accumulation at Sub-G1 phase after 72 hrs by propidium iodide staining-based flow cytometry (reference value: 3.04%); type: functional; procedure, shortened: as §2
[11] = test system: K562; experiment: Induction of cell cycle arrest in human K562 cells assessed as accumulation at G0/G1 phase after 24 hrs by propidium iodide staining-based flow cytometry (reference value: 36.28%); type: functional; procedure, shortened: as §2
[12] = test system: K562; experiment: Induction of cell cycle arrest in human K562 cells assessed as accumulation at G0/G1 phase after 72 hrs by propidium iodide staining-based flow cytometry (reference value: 45.92%); type: functional; procedure, shortened: as §2
[13] = test system: K562; experiment: Induction of cell cycle arrest in human K562 cells assessed as accumulation at S phase after 24 hrs by propidium iodide staining-based flow cytometry (reference value: 48.38%); type: functional; procedure, shortened: as §2
[14] = test system: K562; experiment: Induction of cell cycle arrest in human K562 cells assessed as accumulation at S phase after 72 hrs by propidium iodide staining-based flow cytometry (reference value: 35.73%); type: functional; procedure, shortened: as §2
[15] = test system: K562; experiment: Induction of cell cycle arrest in human K562 cells assessed as accumulation at G2/M phase after 24 hrs by propidium iodide staining-based flow cytometry (reference value: 14.29%); type: functional; procedure, shortened: as §2
[16] = test system: K562; experiment: Induction of cell cycle arrest in human K562 cells assessed as accumulation at G2/M phase after 72 hrs by propidium iodide staining-based flow cytometry (reference value: 15.31%); type: functional; procedure, shortened: as §2
[17] = test system: K562; experiment: Induction of specific apoptosis in human K562 cells after 24 hrs by annexin V-FITC/propidium iodide staining based flow cytometry; type: functional; set-up: concentration or dose not given beside the values
Procedure, shortened: (§3)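 K562 cells treated 24 or 72 h, double-stained with Annexin V-FITC/PI and analysed by flow cytometry to give percentages of live, apoptotic and necrotic cells; apoptotic and necrotic responses expressed as specific apoptosis or specific necrosis (%).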

[18] = test system: K562; experiment: Induction of specific apoptosis in human K562 cells after 72 hrs by annexin V-FITC/propidium iodide staining based flow cytometry; type: functional; set-up: concentration or dose not given beside the values; procedure, shortened: as §3
[19] = test system: K562; experiment: Induction of specific necrosis in human K562 cells after 24 hrs by annexin V-FITC/propidium iodide staining based flow cytometry; type: functional; set-up: concentration or dose not given beside the values; procedure, shortened: as §3
[20] = test system: K562; experiment: Induction of specific necrosis in human K562 cells after 72 hrs by annexin V-FITC/propidium iodide staining based flow cytometry; type: functional; set-up: concentration or dose not given beside the values; procedure, shortened: as §3
[21] = test system: K562; experiment: Induction of apoptosis in human K562 cells assessed as necrotic cells after 24 hrs by annexin V-FITC/propidium iodide staining based flow cytometry (reference value: 1.50%); type: functional; procedure, shortened: as §3
[22] = test system: K562; experiment: Induction of apoptosis in human K562 cells assessed as late apoptotic cells after 24 hrs by annexin V-FITC/propidium iodide staining based flow cytometry (reference value: 4.58%); type: functional; procedure, shortened: as §3
[23] = test system: K562; experiment: Induction of apoptosis in human K562 cells assessed as living cells after 24 hrs by annexin V-FITC/propidium iodide staining based flow cytometry (reference value: 85.85%); type: functional; procedure, shortened: as §3
[24] = test system: K562; experiment: Induction of apoptosis in human K562 cells assessed as early apoptotic cells after 24 hrs by annexin V-FITC/propidium iodide staining based flow cytometry (reference value: 8.09%); type: functional; procedure, shortened: as §3
[25] = test system: K562; experiment: Induction of apoptosis in human K562 cells assessed as necrotic cells after 72 hrs by annexin V-FITC/propidium iodide staining based flow cytometry (reference value: 7.23%); type: functional; procedure, shortened: as §3
[26] = test system: K562; experiment: Induction of apoptosis in human K562 cells assessed as late apoptotic cells after 72 hrs by annexin V-FITC/propidium iodide staining based flow cytometry (reference value: 5.24%); type: functional; procedure, shortened: as §3
[27] = test system: K562; experiment: Induction of apoptosis in human K562 cells assessed as living cells after 72 hrs by annexin V-FITC/propidium iodide staining based flow cytometry (reference value: 84.31%); type: functional; procedure, shortened: as §3
[28] = test system: K562; experiment: Induction of apoptosis in human K562 cells assessed as early apoptotic cells after 72 hrs by annexin V-FITC/propidium iodide staining based flow cytometry (reference value: 3.22%); type: functional; procedure, shortened: as §3
[29] = test system: K562; experiment: Induction of apoptosis in human K562 cells assessed as Bcl2 protein level after 24 hrs by Western blotting method (reference value: 22.81%); type: functional
[30] = test system: K562; experiment: Induction of apoptosis in human K562 cells assessed as Bax protein level after 24 hrs by Western blotting method (reference value: 16.13%); type: functional
[31] = test system: K562; experiment: Induction of apoptosis in human K562 cells assessed as caspase 3 level after 24 hrs by Western blotting method (reference value: 42.77%); type: functional
[32] = test system: K562; experiment: Induction of apoptosis in human K562 cells assessed as cleaved PARP level after 24 hrs by Western blotting method (reference value: 36.17%); type: functional
[33] = test system: K562; experiment: Induction of apoptosis in human K562 cells assessed as Bcl2 protein level after 72 hrs by Western blotting method (reference value: 7.90%); type: functional
[34] = test system: K562; experiment: Induction of apoptosis in human K562 cells assessed as Bax protein level after 72 hrs by Western blotting method (reference value: 32.81%); type: functional
[35] = test system: K562; experiment: Induction of apoptosis in human K562 cells assessed as caspase 3 level after 72 hrs by Western blotting method (reference value: 17.05%); type: functional
[36] = test system: K562; experiment: Induction of apoptosis in human K562 cells assessed as cleaved PARP level after 72 hrs by Western blotting method (reference value: 18.36%); type: functional
[37] = Antiproliferative activity against human HL60 cells after 24 hrs; type: functional, cell-based; conditions: HL-60, 24 h

| SMILES | IC50 [1] | IC50 [2] | IC50 [3] | IC50 [4] | IC50 [5] | IC50 [6] | IC50 [7] | IC50 [8] | Activity [9] | Activity [10] | Activity [11] | Activity [12] | Activity [13] | Activity [14] | Activity [15] | Activity [16] | Activity [17] | Activity [18] | Activity [19] | Activity [20] | other results |
| --- | --- | --- | --- | --- | --- | --- | --- | --- | --- | --- | --- | --- | --- | --- | --- | --- | --- | --- | --- | --- | --- |
| NC(=O)c1csc([C@@H]2O[C@H](CO)[C@@H](O)[C@H]2NC(=O)c2ccccc2)n1 | 0.02 µM | 20.4 µM | 0.03 µM | 0.01 µM | 0.02 µM | 19.9 µM | > 100 µM | 0.05 µM | 6.12% | 11.29% | 39.08% | 44.1% | 49.13% | 34.11% | 5.67% | 10.5% | 29% | 50.41% | 11.71% | 6.86% | Activity [21]: 13.22%; Activity [22]: 26.45%; Activity [23]: 53.81%; Activity [24]: 6.54%; Activity [25]: 7.35%; Activity [26]: 80.99%; Activity [27]: 3.74%; Activity [28]: 7.94%; Activity [29]: 64.31%; Activity [30]: 30.99%; Activity [31]: 93.34%; Activity [32]: 57.9%; Activity [33]: 15.94%; Activity [34]: 95.1%; Activity [35]: 27.61%; Activity [36]: 63.83%; IC50 [37]: 0.12 µM |
| CC(=O)N[C@@H]1[C@H](O)[C@@H](CO)O[C@H]1c1nc(C(N)=O)cs1 | > 100 µM | > 100 µM | > 100 µM | 14.7 µM | > 100 µM | 3.92 µM | > 100 µM | 5.26 µM | 3.71% | 11.17% | 43.07% | 48.09% | 45.03% | 31.42% | 8.21% | 9.32% | 12.6% | 43.6% | 5.88% | 24.55% | Activity [21]: 7.39%; Activity [22]: 12.48%; Activity [23]: 75.11%; Activity [24]: 5.03%; Activity [25]: 25.03%; Activity [26]: 62.01%; Activity [27]: 7.05%; Activity [28]: 5.93%; Activity [29]: 63.4%; Activity [30]: 18.43%; Activity [31]: 90.45%; Activity [32]: 95.59%; Activity [33]: 37.09%; Activity [34]: 98.81%; Activity [35]: 93.75%; Activity [36]: 33.66% |
| COc1cccc(C(=O)N[C@@H]2[C@H](O)[C@@H](CO)O[C@H]2c2nc(C(N)=O)cs2)c1 | > 100 µM | 2.69 µM | 23.6 µM | 6.29 µM | > 100 µM | 9.54 µM | > 100 µM | > 100 µM | 4.44% | 10.84% | 39.45% | 43.13% | 46.71% | 34% | 9.41% | 12.04% | 11.88% | 37.07% | 3.68% | 10.33% | Activity [21]: 5.19%; Activity [22]: 8.67%; Activity [23]: 77.99%; Activity [24]: 8.16%; Activity [25]: 10.82%; Activity [26]: 69.98%; Activity [27]: 2.76%; Activity [28]: 16.45%; Activity [29]: 47.76%; Activity [30]: 4.66%; Activity [31]: 104.69%; Activity [32]: 111.75%; Activity [33]: 26.7%; Activity [34]: 89.53%; Activity [35]: 82.68%; Activity [36]: 37.39% |
